# Measurements reported in ChEMBL document CHEMBL5653631, “A Potent and Selective ULK1 Inhibitor Suppresses Autophagy and Sensitizes Cancer Cells to Nutrient Stress” (iScience, 2018).
# Legend:
# [1] = target: Serine/threonine-protein kinase PLK1 (Homo sapiens) (UniProt P53350); assay: Inhibition of human recombinant PLK1 at 40 nM in presence of ATP by radiometric assay relative to control
# [2] = target: Serine/threonine-protein kinase Nek6 (Homo sapiens) (UniProt Q9HC98); assay: Inhibition of human recombinant NEK6 at 40 nM in presence of ATP by radiometric assay relative to control
# Chain of Serine/threonine-protein kinase Nek6 (Homo sapiens) (Q9HC98 whole entry): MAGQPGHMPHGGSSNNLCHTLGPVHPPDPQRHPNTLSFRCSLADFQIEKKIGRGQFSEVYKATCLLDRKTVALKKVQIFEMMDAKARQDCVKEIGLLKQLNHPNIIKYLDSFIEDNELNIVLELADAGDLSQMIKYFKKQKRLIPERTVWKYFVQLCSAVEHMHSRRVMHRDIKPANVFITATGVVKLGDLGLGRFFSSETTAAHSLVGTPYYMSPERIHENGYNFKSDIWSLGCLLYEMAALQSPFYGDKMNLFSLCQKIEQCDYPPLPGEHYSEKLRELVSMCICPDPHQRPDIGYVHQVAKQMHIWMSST
# [3] = target: Dual specificity mitogen-activated protein kinase kinase 1 (Homo sapiens) (UniProt Q02750); assay: Inhibition of human recombinant MAP2K1 at 40 nM in presence of ATP by radiometric assay relative to control
# [4] = target: T1, Tribbles homolog 2 (Homo sapiens) (UniProt Q92519); assay: Inhibition of human recombinant Trb2 at 40 nM related to control ULK1
# T1 sequence (whole entry): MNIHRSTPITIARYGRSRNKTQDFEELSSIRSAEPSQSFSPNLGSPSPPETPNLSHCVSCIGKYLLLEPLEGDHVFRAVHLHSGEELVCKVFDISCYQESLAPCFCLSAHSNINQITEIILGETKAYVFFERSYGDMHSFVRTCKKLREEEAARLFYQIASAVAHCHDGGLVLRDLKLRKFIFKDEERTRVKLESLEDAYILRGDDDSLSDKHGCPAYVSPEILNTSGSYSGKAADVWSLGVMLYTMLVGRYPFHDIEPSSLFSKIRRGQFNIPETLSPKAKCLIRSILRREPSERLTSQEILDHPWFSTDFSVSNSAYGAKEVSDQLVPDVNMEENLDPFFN
# [5] = target: Cyclin-dependent kinase 18 (Homo sapiens) (UniProt Q07002); assay: Inhibition of human recombinant PCTAIRE3 at 40 nM in presence of ATP by radiometric assay relative to control
# Chain of Cyclin-dependent kinase 18 (Homo sapiens) (Q07002 whole entry): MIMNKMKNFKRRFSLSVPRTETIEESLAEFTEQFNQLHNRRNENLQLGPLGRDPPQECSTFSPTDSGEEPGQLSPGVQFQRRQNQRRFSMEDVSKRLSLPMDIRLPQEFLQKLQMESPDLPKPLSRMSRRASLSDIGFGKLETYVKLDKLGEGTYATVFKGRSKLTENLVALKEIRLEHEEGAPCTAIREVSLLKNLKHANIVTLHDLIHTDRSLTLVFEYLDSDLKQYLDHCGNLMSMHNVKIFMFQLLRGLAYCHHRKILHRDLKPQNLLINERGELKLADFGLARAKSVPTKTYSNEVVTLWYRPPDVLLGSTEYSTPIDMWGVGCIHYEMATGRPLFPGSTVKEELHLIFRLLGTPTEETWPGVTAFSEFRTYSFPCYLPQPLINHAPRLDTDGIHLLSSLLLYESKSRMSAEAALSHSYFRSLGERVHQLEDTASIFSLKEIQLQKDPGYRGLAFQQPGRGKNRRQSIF
# [6] = target: T2, Tyrosine-protein kinase receptor TYRO3 (Homo sapiens) (UniProt Q06418); assay: Inhibition of human recombinant TYRO3 at 500 nM related to control ULK1
# T2 sequence (whole entry): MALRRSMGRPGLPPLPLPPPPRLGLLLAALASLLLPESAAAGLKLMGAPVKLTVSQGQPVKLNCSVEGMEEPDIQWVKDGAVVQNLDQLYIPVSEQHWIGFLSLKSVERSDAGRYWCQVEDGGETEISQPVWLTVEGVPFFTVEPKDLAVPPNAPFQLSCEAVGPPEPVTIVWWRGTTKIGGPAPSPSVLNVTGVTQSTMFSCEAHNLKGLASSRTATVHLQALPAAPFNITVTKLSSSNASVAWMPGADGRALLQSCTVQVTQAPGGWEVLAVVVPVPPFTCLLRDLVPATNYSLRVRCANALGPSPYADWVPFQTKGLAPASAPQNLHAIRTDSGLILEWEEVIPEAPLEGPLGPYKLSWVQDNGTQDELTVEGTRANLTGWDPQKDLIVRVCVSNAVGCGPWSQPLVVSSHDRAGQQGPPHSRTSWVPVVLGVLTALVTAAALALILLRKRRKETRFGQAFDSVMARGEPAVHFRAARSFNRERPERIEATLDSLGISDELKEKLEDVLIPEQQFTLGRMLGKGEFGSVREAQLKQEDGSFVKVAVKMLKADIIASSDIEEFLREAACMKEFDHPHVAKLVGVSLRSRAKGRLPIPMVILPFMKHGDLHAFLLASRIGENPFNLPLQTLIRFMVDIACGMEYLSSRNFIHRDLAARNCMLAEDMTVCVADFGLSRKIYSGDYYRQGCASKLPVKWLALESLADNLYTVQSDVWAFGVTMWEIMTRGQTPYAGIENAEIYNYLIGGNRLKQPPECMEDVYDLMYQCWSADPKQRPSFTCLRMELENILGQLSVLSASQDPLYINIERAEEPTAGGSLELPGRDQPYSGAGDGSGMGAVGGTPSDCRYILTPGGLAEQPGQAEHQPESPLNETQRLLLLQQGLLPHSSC
# [7] = target: Serine/threonine-protein kinase Nek4 (Homo sapiens) (UniProt P51957); assay: Inhibition of human recombinant NEK4 at 500 nM related to control ULK1
# [8] = target: TGF-beta receptor type-2 (Homo sapiens) (UniProt P37173); assay: Inhibition of human recombinant TGFbR2 at 500 nM related to control ULK1
# Chain of TGF-beta receptor type-2 (Homo sapiens) (P37173 whole entry, canonical isoform): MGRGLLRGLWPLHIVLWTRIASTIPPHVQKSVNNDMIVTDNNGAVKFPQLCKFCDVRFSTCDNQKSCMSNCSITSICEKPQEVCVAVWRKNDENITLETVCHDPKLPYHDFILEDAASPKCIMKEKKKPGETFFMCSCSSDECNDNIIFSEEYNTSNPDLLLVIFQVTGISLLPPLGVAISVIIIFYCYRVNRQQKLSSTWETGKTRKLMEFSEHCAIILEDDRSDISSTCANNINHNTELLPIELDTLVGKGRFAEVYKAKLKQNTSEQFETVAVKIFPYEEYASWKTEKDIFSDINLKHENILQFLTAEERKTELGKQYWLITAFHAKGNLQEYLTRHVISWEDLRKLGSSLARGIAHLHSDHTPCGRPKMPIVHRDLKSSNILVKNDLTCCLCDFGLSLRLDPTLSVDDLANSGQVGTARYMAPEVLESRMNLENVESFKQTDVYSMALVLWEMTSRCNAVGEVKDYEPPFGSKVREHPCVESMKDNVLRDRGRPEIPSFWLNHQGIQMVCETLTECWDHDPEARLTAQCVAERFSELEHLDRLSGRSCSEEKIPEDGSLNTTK
# [9] = target: Casein kinase I isoform gamma-1 (Homo sapiens) (UniProt Q9HCP0); assay: Inhibition of human recombinant CK1g1 at 500 nM in presence of ATP by radiometric assay relative to control
# [10] = target: Calcium/calmodulin-dependent protein kinase type II subunit alpha (Homo sapiens) (UniProt Q9UQM7); assay: Inhibition of human recombinant CaMK2a at 500 nM related to control ULK1
# [11] = target: RAC-beta serine/threonine-protein kinase (Homo sapiens) (UniProt P31751); assay: Inhibition of human recombinant AKT2 at 500 nM in presence of ATP by radiometric assay relative to control
# Chain of RAC-beta serine/threonine-protein kinase (Homo sapiens) (P31751 whole entry): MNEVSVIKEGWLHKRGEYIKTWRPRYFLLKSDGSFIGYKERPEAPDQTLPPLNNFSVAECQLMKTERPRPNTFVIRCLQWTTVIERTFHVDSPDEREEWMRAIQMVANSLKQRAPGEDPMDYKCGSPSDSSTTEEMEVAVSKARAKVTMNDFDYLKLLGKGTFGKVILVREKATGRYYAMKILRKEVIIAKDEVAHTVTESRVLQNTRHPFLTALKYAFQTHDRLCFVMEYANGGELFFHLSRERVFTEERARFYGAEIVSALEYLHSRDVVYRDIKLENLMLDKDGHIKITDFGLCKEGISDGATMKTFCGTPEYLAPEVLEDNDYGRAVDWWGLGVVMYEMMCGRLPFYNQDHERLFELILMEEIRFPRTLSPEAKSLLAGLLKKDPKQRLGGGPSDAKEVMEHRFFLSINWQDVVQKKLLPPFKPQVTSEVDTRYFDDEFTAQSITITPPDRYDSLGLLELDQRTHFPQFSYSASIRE
# How it was run: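 Panel of 327 recombinant human kinases in radiometric activity assays, each screened in duplicate at a single inhibitor concentration; percent activity remaining relative to vehicle control, percent inhibition taken as 100 minus activity remaining.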
# [12] = target: Dual specificity tyrosine-phosphorylation-regulated kinase 1A (Homo sapiens) (UniProt Q13627); assay: Inhibition of human recombinant DYRK1A at 500 nM related to control ULK1
# [13] = target: Macrophage colony-stimulating factor 1 receptor (Homo sapiens) (UniProt P07333); assay: Inhibition of human recombinant FMS at 500 nM related to control ULK1
# [14] = target: Cyclin-dependent kinase-like 3 (Homo sapiens) (UniProt Q8IVW4); assay: Inhibition of human recombinant CDKL3 at 15 nM in presence of ATP by radiometric assay relative to control
# Chain of Cyclin-dependent kinase-like 3 (Homo sapiens) (Q8IVW4 whole entry, looked up): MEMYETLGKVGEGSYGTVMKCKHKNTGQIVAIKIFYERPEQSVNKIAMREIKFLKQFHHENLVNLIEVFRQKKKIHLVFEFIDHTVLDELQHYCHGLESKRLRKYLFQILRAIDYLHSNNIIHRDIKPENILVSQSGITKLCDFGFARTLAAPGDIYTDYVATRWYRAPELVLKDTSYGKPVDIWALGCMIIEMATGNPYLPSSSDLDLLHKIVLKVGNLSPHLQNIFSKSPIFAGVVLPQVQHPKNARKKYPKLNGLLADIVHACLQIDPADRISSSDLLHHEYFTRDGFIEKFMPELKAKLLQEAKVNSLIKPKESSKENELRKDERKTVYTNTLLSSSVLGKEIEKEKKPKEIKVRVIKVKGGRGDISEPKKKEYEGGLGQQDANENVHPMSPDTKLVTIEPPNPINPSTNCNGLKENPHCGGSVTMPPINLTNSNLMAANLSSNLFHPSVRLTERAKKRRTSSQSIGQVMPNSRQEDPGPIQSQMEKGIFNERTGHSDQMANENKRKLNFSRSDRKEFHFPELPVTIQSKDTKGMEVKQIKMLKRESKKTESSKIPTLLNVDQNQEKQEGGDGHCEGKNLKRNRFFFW
# [15] = target: Serine/threonine-protein kinase ULK1 (Homo sapiens, UniProt O75385); assay: Inhibition of ULK1 phosphorylation at Ser15 residue in HEK293 cells incubated for 1 hr by chemiluminescence based immunoblotting analysis; type: cell-based, HEK293T
# Chain of Serine/threonine-protein kinase ULK1 (O75385 whole entry): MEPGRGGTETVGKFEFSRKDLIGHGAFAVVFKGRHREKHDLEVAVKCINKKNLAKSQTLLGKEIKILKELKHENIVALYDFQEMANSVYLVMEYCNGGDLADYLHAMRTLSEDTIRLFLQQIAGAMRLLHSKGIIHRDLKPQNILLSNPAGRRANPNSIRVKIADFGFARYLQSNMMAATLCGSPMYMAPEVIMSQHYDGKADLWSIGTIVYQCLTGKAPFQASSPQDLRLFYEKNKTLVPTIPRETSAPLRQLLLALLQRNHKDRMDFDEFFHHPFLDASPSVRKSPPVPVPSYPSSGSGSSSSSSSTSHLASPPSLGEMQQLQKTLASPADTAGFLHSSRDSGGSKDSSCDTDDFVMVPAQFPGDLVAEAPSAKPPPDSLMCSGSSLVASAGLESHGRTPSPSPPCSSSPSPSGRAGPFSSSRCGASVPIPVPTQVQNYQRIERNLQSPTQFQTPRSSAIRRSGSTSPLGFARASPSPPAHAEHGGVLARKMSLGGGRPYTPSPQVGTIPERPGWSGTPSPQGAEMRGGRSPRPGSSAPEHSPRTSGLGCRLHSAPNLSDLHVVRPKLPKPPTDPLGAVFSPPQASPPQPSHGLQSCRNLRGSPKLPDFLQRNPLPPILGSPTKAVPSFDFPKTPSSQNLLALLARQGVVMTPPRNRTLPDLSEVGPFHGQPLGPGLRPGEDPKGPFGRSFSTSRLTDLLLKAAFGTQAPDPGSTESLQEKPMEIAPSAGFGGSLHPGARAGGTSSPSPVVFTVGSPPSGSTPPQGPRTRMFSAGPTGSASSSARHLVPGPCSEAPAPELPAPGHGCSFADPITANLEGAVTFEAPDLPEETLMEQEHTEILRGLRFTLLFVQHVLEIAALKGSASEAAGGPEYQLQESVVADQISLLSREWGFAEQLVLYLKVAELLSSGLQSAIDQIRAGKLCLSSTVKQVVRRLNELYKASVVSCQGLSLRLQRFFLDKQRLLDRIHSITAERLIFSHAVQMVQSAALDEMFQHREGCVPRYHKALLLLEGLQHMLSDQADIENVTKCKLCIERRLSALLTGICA
# [16] = target: Calcium/calmodulin-dependent protein kinase type 1 (Homo sapiens) (UniProt Q14012); assay: Inhibition of human recombinant CaMK1a at 15 nM related to control ULK1
# [17] = target: Protein kinase C eta type (Homo sapiens) (UniProt P24723); assay: Inhibition of human recombinant PKCH at 15 nM related to control ULK1
# Chain of Protein kinase C eta type (Homo sapiens) (P24723 whole entry, canonical isoform): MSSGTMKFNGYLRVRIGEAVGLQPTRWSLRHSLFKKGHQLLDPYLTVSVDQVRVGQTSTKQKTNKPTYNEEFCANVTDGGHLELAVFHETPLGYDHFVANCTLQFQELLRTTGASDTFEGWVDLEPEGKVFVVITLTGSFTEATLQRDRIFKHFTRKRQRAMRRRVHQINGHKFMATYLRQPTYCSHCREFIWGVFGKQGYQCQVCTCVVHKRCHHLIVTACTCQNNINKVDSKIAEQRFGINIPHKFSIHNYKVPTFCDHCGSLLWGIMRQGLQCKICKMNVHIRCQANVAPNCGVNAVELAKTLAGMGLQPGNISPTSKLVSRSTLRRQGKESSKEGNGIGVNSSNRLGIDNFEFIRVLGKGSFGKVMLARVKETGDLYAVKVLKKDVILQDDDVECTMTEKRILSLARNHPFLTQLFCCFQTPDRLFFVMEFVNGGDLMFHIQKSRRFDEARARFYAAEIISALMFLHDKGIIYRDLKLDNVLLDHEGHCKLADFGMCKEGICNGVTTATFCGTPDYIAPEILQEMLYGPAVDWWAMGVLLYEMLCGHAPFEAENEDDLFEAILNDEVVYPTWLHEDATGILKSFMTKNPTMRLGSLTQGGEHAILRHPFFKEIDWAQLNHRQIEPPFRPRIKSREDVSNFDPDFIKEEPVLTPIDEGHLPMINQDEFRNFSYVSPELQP
# [18] = target: Casein kinase I isoform gamma-3 (Homo sapiens) (UniProt Q9Y6M4); assay: Inhibition of human recombinant CK1g3 at 15 nM in presence of ATP by radiometric assay relative to control
# Chain of Serine/threonine-protein kinase PLK1 (Homo sapiens) (P53350 whole entry): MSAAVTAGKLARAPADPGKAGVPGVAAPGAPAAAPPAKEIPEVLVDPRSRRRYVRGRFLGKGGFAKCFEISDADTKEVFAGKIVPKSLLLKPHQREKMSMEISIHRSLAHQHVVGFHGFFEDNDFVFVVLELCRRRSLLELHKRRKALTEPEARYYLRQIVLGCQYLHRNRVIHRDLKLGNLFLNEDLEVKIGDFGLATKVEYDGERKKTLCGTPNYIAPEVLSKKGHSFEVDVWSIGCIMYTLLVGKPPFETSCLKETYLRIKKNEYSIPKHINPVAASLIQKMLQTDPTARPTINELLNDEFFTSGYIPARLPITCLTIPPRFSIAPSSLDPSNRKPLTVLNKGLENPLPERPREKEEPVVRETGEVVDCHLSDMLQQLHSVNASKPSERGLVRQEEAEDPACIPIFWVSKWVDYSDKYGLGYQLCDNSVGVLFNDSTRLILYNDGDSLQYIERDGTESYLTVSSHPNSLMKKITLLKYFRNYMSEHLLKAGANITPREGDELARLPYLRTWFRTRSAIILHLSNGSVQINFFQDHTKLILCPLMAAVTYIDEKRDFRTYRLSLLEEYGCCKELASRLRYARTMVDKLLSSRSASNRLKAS
structure (smiles),measurement,setting,value
O=C(N[C@@H](C1CC1)C(F)(F)F)c1cc(-c2cnn3cc(-c4ccc(F)cc4)cnc23)cs1,inhibition,[1],0%
same,inhibition,[2],0%
same,inhibition,[3],0%
same,fold change (FC),[4],0.47
same,inhibition,[5],31%
CNC(=O)c1ccccc1Oc1nc(Nc2cc(OC)c(OC)c(OC)c2)ncc1Br,fold change (FC),[6],0.14
same,fold change (FC),[7],0.31
same,fold change (FC),[8],0.03
same,inhibition,[9],0%
same,fold change (FC),[10],0
same,inhibition,[11],7%
same,fold change (FC),[12],0.01
same,fold change (FC),[13],0.26
CC(C)[C@H](NC(=O)c1cc(-c2cnn3cc(-c4ccc(OCCN5CCCCC5)cc4)cnc23)cs1)C(F)(F)F,inhibition,[14],34%
same,EC50,[15],83 nM
same,fold change (FC),[16],0.08
same,fold change (FC),[17],0
same,inhibition,[18],3%
